Compound activity (PubChem BioAssay)
AHR activator – AHR activators, primary screen, cell-based, luminescence, luciferase reporter, human. AHR-responsive luciferase reporter cells. Aryl hydrocarbon receptor (Homo sapiens), P35869. AID 2796, 2010. 320,000 compounds, 2.5% hits. activation, % at 5 µM; in the data active = activation above about 47%
Fh CTSL1 inh – Fasciola hepatica cathepsin L1 inhibitors, primary screen, counter-screen for PFM18AAP inhibitor project, biochemical, QFRET, fluorogenic peptide substrate. recombinant F. hepatica cathepsin L1, Z-Leu-Arg-MCA fluorescence. inhibition, % at 5.96 µM. 300,000 compounds, 0.49% hits;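 active = inhibition above the mean of all tested compounds plus 3 SD, set per screening campaign, cut at about 17% in these data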
PfM18AAP inh – PfM18AAP inhibitors, malaria aminopeptidase, primary screen, biochemical, QFRET, recombinant enzyme | M18 aspartyl aminopeptidase (Plasmodium falciparum 3D7) | H-Glu-NHMec fluorogenic cleavage | 290,000 compounds, 1.2% hits | inhibition, % at 7.35 µM;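 active = inhibition above the campaign mean inhibition over all tested compounds plus 3 SD, cut at about 28% in these data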
FXN GAA850 act – FXN promoter activators, primary screen, cell-based, luciferase luminescence, HEK293 lucGAA850; HEK293 lucGAA850 FXN promoter luciferase reporter, 24 h; percent of 10 µM SAHA response; activation, % at 6 µM; 360,000 compounds, 0.56% hits;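 active = activation above the average of all compounds screened plus 3 SD, cutoff fixed separately per campaign, cut at about 7.5% in these data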
SENP1 FRET inh – human SENP1 catalytic domain inhibitors, primary screen, biochemical, FRET, uHTS; Sentrin-specific protease 1 (Homo sapiens), Q9P0U3; recombinant SENP1 catalytic domain, CyPet-SUMO1-YPet FRET cleavage; inhibition, % at 10 µM; 360,000 compounds, 0.21% hits; AID 624204, 2012;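 active = inhibition at least 30% at 10 µM, raw YFP signal under a set limit, fluorescence ratio 0.5 to 1.5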
Target sequence (Q9P0U3 419-644 limits assumed): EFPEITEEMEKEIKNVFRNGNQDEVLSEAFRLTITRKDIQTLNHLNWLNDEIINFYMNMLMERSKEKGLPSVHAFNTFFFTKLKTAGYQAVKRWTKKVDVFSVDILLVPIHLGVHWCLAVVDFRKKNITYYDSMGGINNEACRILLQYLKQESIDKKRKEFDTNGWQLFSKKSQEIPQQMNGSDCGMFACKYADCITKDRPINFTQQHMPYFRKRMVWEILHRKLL
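Compound: 10 µM single point, 0.5% DMSO; Test system: hSENP1 catalytic domain, recombinant; Timing: 50 min reaction at room temperature; Technique: FRET, CFP and YFP emission; Control set: no-enzyme wells low, DMSO-plus-enzyme wells high control.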
HDAC3 inhib – HDAC3 deacetylase inhibitors, primary screen, biochemical, fluorescence, cell-free homogeneous; Histone deacetylase 3 (Homo sapiens), O15379; recombinant HDAC3, fluorogenic peptide/trypsin coupled; inhibition, % at 8.3 µM; 320,000 compounds, 0.15% hits; AID 2718, 2010; in the data active = inhibition above about 26%, passing the limit was not always enough; inconclusive = no clear call, values can overlap the other calls
Target sequence (O15379 whole entry, looked up): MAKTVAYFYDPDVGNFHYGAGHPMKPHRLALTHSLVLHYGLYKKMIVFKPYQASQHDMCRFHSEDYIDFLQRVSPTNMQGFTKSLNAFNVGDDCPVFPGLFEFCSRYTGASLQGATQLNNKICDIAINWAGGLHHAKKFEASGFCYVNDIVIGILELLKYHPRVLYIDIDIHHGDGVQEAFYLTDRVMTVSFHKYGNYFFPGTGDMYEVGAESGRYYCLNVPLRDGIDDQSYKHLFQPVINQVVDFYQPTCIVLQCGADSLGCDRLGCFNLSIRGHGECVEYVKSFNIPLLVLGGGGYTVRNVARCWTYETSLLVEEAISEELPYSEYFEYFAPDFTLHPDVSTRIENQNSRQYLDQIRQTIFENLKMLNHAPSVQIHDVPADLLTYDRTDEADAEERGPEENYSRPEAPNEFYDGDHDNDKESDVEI
AHR act cf – AHR activators, confirmation, cell-based, luminescence, luciferase reporter, human | 2,300 compounds, 87% hits | activation, % at 9 µM | human cells, AHR-responsive luciferase reporter | AID 2845, 2010 | shares compounds with AHR activator; in the data active = activation above about 49%;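 note: HepG2 hepatoma cells carrying a DRE-driven firefly luciferase reporter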
PXR counter – human PXR activators, counter-screen for AHR activator project, cell-based, luciferase luminescence | shares compounds with AHR activator | cell-based PXR reporter | activation, % at 11.6 µM | 2,300 compounds, 88% hits | AID 434939, 2010; in the data active = activation above about 11%;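 note: human hepatoma DPX-2 cells expressing full-length human PXR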
Large screens that a line does not name were inactive (follow-up assays come after a bar, where shown). Compounds with a hit are over-represented: about 4.2% of the library has one in this group of screens.

Cn1ccsc1=NC(=O)c1ccc(OC(F)(F)F)cc1	AHR activator 98.0 | AHR act cf 109.1 | PXR counter 23.8
O=C1c2ccccc2C(=O)C12OC(c1ccccc1)C1(C(=O)c3ccccc3C1=O)C2c1ccc([N+](=O)[O-])cc1 (centres undefined)	none
Clc1cccc2sc(N3CCN(c4ccccc4)CC3)nc12	AHR activator 122 | AHR act cf 112 | PXR counter 17
COc1ccc(Nc2ncnc3c2oc2ccccc23)cc1	none
COc1cc2c(cc1NC(=O)COCC(=O)O)oc1ccccc12	none (no result: AHR activator, Fh CTSL1 inh)
COCCn1c(SCC(=O)Nc2ccc(C(C)=O)cc2)nc2c([nH]c3ccccc32)c1=O	none
Cn1ncc(Cl)c1C(=O)Nc1sc2c(c1C(N)=O)CCC2	AHR activator 121 | AHR act cf 96 | PXR counter 137
COc1cc(NC(=O)c2ccc(-c3cnn(C)c3)c3ccoc23)cc(OC)c1OC	none (no result: AHR activator, Fh CTSL1 inh, PfM18AAP inh, HDAC3 inhib)
CC1CN(c2nc(-c3ccc(Br)cc3)nnc2-c2ccccc2)CC(C)N1 (centres undefined)	AHR activator 87 | AHR act cf 47 | PXR counter 21
Nc1nc(-c2ccccc2)nc(-c2ccccc2O)n1	AHR activator 84 | AHR act cf 107 | PXR counter 13
CCOc1nc(NCCO)nc(Nc2ccc([N+](=O)[O-])cc2)n1	none
CC(C)c1nnc(NC(=O)COc2ccc3c(c2)OCO3)s1	none
Cc1ccc(-c2cc(-c3ccccc3C)[nH]n2)c(O)c1	AHR activator 102 | AHR act cf 136 | PXR counter 18
COc1ccc(Nc2ccc([N+](=O)[O-])cn2)cc1	none
C=CCC[C@H](Cc1ccc(F)cc1)C(=O)OC[C@@H](Cc1c[nH]c2ccccc12)NC(=O)[C@H](CC=C)CC(=O)NCCO	HDAC3 inhib inconclusive (no result: Fh CTSL1 inh, PfM18AAP inh)
Cc1ccc2[nH]c3nc(SCCN4CCOCC4)nnc3c2c1	none
Cc1ccc(NC(=O)c2oc3ccccc3c2C)nc1	AHR activator 139.5 | AHR act cf 140.5 | PXR counter 14.0
Cc1ccsc1C1CC(=O)Nc2ccccc2S1 (centres undefined)	AHR activator 87.8 | AHR act cf 111.7 | PXR counter 38.6
Cc1occc1C(=O)N(C)Cc1nc(-c2ccccc2)no1	none
O=C(NCCC1=CCCCC1)C(c1ccccc1)c1ccccc1	none
Cc1nc(C)c(C(=O)N/N=C/c2c[nH]c3ccccc23)s1	AHR activator 84 | AHR act cf 47
N/C(=N\OC(=O)c1cccc(Br)c1)c1ccccn1	AHR activator 99 (no result: HDAC3 inhib) | AHR act cf 95 | PXR counter inactive
COc1ccc(C(=O)OCC(=O)NCc2ccccc2)c(OC)c1OC	none
O=C(NNC(=O)c1sccc1-n1cccc1)c1cccc(Cl)c1	AHR activator 133 | AHR act cf 114 | PXR counter 101
O=C(Nc1ccccc1C(=O)Nc1ccc(Cl)cc1)c1cccnc1	AHR activator 86 | AHR act cf 56 | PXR counter 31
COc1cccc(C(=O)O/N=C(\N)c2ccc([N+](=O)[O-])cc2)c1	AHR activator 79 | AHR act cf 75
O=C(CSc1nnc2ccccn12)NNC(=O)c1cccc(Cl)c1	none (no result: Fh CTSL1 inh, PfM18AAP inh)
O=C(COC(=O)c1cccc(OC(F)F)c1)Nc1cc(S(=O)(=O)N2CCCC2)ccc1Cl	none (no result: AHR activator, Fh CTSL1 inh, PfM18AAP inh, HDAC3 inhib)
ONC(=Nc1ccc(Cl)cc1)c1ccc(Cl)cc1	AHR activator 117 | AHR act cf 115 | PXR counter 12
O=S(=O)(Nc1cccc(-c2nc3cccnc3s2)c1)c1ccc2c(c1)OCCO2	none
CCCCN1C(=O)C(CC(=O)NCC2CCCCC2)CC(C(=O)N2CCCCCC2)=C1C (centres undefined)	none (no result: AHR activator, Fh CTSL1 inh, PfM18AAP inh, FXN GAA850 act, HDAC3 inhib)
O=C(Nc1nnc([C@@H]2C[C@H](O)[C@@H](CO)O2)s1)Nc1ccccc1Oc1ccccc1	none (no result: AHR activator, Fh CTSL1 inh, PfM18AAP inh, HDAC3 inhib)
CC1=C(C(=O)Nc2ccc(Br)cc2)C(c2ccco2)NC(=O)N1 (centres undefined)	AHR activator 107 | AHR act cf inactive | PXR counter inactive
Cc1ccc(C(=O)NCC(=O)OCC(=O)c2c(N)n(C)c(=O)n(C)c2=O)cc1C	none (no result: Fh CTSL1 inh, PfM18AAP inh)
Oc1cc2c(cc1CN1CCN(c3ncccn3)CC1)OCO2	none
Cc1ccc(C(=O)Nc2cccc(C(F)(F)F)c2)cc1Nc1ncnc2nc[nH]c12	AHR activator 84 (no result: PfM18AAP inh) | AHR act cf inactive | PXR counter 30
O=C(Nc1ccc(Cl)cc1)c1ccc2snnc2c1	AHR activator 129 | AHR act cf 103 | PXR counter 26
CCOc1ccc(Nc2nc(-c3sc(N)nc3C)cs2)cc1	AHR activator 114 | AHR act cf 112 | PXR counter 17
COc1cc(/C=C/c2ccc3cccc(O)c3n2)cc(OC)c1OC	none
O=C(O)c1ccccc1C(=O)NCCc1ccc(Cl)cc1	AHR activator 96.6 | AHR act cf 63.7 | PXR counter 10.5
COc1ccc(CCNC(=O)c2cc3cc(Cl)ccc3nc2N)cc1OC	none (no result: AHR activator, Fh CTSL1 inh, PfM18AAP inh, FXN GAA850 act, HDAC3 inhib)
Cn1cccc1/C=N/n1c(-c2ccc(Cl)cc2)n[nH]c1=S	AHR activator 89 | AHR act cf 81 | PXR counter 25
Nc1nc(SCc2ccc(Cl)cc2Cl)c2ncn(C3OC(CO)C(O)C3O)c2n1 (centres undefined)	none (no result: AHR activator, Fh CTSL1 inh, PfM18AAP inh, HDAC3 inhib)
O=C(Nc1ccc(Cl)cn1)c1ccccc1F	AHR activator 148 | AHR act cf 77 | PXR counter 21
N/C(=N\OC(=O)c1ccccc1[N+](=O)[O-])c1cccnc1	AHR activator 138 | AHR act cf 76 | PXR counter 29
Fc1ccccc1CSc1nc2ncc(Br)cc2[nH]1	AHR activator 104 | AHR act cf 71 | PXR counter 100
CCOC(=O)C1CCN(C2=NC(=O)/C(=C/c3ccc(OC)c(OC)c3)S2)CC1	none
CC1CCc2nc(NC(=O)C3CC3)sc2C1 (centres undefined)	AHR activator 135 | AHR act cf 105 | PXR counter 37
